Series [1] concerns HeLa. The experiment in a line: Toxicity against human HeLa cells assessed as effect on cell membrane integrity at 1 to 20 uM after 48 hrs by trypan blue dye exclusion method. Format: cell-based.
The subject of series [2] is HeLa. The experiment in a line: Antiproliferative activity against human HeLa cells assessed as reduction in cell proliferation after 48 hrs by MTT assay. Format: functional. The essentials:
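HeLa cells grown with FBS, 2 mM L-glutamine, penicillin/streptomycin at 37 °C, 5% CO2, seeded at 1.0 × 10^4 cells/cm2 (approx.). After 24 h, medium switched to 5% FBS medium with compounds diluted from 20 mM DMSO stocks, 50 to 0.05 µM, final DMSO ≤0.25% (vehicle control). Incubated 48 h. MTT 0.5 mg/mL for 4 h at 37 °C, formazan dissolved in DMSO, OD 570 nm. GI50 by linear regression of percent growth vs control. Three experiments, each in quadruplicate.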

Series [3] deals with HeLa. The series can be described thus: Induction of cell cycle arrest in human HeLa cells assessed as increase in accumulation at subG0/G1 phase after 24 to 48 hrs by propidium iodide staining based flow cytometry. Type of series: functional. The note with it: TDE = time-dependent effect. On the technique in general: Flow cytometry measures light scatter and fluorescence of single cells or particles in a stream.

The text below walks through data of ChEMBL document CHEMBL3392992, “Synthesis, antiproliferative activity, and in silico insights of new 3-benzoylamino-benzo[b]thiophene derivatives” (Eur J Med Chem, 2015).

Usually GI50 stands for the concentration giving 50% growth inhibition. For the compound `CCOC(=O)c1sc2ccc(NCc3nc[nH]c3C)cc2c1NC(=O)c1ccc(OC)cc1`, the Activity entry in the series on HeLa [1] was “Non-toxic”. Also, the GI50 in the series on HeLa [2] came to 8.22 µM.
Taken in the same sequence, the figures for `CCOC(=O)c1sc2ccc(N)cc2c1NC(=O)c1ccc(OC)cc1` were “Non-toxic” and more than 50 µM.
As to `CCOC(=O)c1sc2ccc(NCc3nc[nH]c3C)cc2c1NC(=O)c1ccc(F)c(Cl)c1`, the figures for the Activity result in the series with HeLa [3] and in the series with HeLa [1] were “tde” and “Non-toxic”, respectively. Further, the GI50 with HeLa [2] turned out to be 2.91 µM.
As for `CCOC(=O)c1sc2ccc(NCc3nc[nH]c3C)cc2c1NC(=O)c1ccc(C)cc1`, the Activity result in the series with HeLa [1] was “Non-toxic”. Moreover, the GI50 with HeLa [2] worked out at 11.4 µM.
Regarding `CCOC(=O)c1sc2ccc(NCc3nc[nH]c3C)cc2c1NC(=O)c1cc(OC)c(OC)c(OC)c1`, the Activity result in the series with HeLa [3] is “tde”; in the series on HeLa [1], “Non-toxic”. For the same compound, in the series with HeLa [2], the GI50 was 2.23 µM.
In the case of `CCOC(=O)c1sc2ccc(NCc3c[nH]cn3)cc2c1NC(=O)c1ccc(F)c(Cl)c1`, the Activity entry in the series on HeLa [1] is “Non-toxic”. Moreover, in the series on HeLa [2], the concentration for 50% growth inhibition (GI50) came out at 10.7 µM.
For the compound `CCOC(=O)c1sc2ccc(N)cc2c1NC(=O)c1cc(OC)c(OC)c(OC)c1`, the figures for the Activity entry in the series on HeLa [3] and with HeLa [1] were “tde” and “Non-toxic”, respectively. Further, the GI50 in the series with HeLa [2] turned out to be 4.66 µM.
On to `CCOC(=O)c1sc2ccc(N)cc2c1NC(=O)c1ccccc1`, for which, in the series with HeLa [1], the Activity entry is on record as “Non-toxic”. The GI50 with HeLa [2] is more than 50 µM.
In the same order, the values of `CCOC(=O)c1sc2ccc(NCc3nc[nH]c3C)cc2c1NC(=O)c1ccccc1` are “Non-toxic” and 23.3 µM.
Turning to `CCOC(=O)c1sc2ccc(NCc3nc[nH]c3C)cc2c1NC(=O)c1ccc(C(F)(F)F)cc1`, in the series on HeLa [1], the Activity result is “Non-toxic”. For the same compound, the 50% growth inhibitory concentration (GI50) in the series on HeLa [2] came out at 12.8 µM.
As to `CCOC(=O)c1sc2ccc(NCc3c[nH]cn3)cc2c1NC(=O)c1cc(OC)c(OC)c(OC)c1`, the Activity result in the series with HeLa [1] is “Non-toxic”. In the series on HeLa [2], the GI50 worked out at 6.79 µM.
In the same order, the values of `CCOC(=O)c1sc2ccc(NCc3c[nH]cn3)cc2c1NC(=O)c1ccc(C(F)(F)F)cc1` are “Non-toxic” and 16.8 µM.
`CCOC(=O)c1sc2ccc(NCc3c[nH]cn3)cc2c1NC(=O)c1ccccc1`: the Activity entry in the series on HeLa [1] was “Non-toxic”. The GI50 in the series with HeLa [2] is 17.9 µM.
Taken in the same sequence, the figures for `CCOC(=O)c1sc2ccc(N)cc2c1NC(=O)c1ccc(F)c(Cl)c1` were “Non-toxic” and 12.3 µM.
Taken in the same sequence, the figures for `CCOC(=O)c1sc2ccc(NCc3c[nH]cn3)cc2c1NC(=O)c1ccc(C)cc1` were “Non-toxic” and 11.7 µM.
Taken in the same sequence, the figures for `CCOC(=O)c1sc2ccc(N)cc2c1NC(=O)c1ccc(C)cc1` were “Non-toxic” and 24.4 µM.
As to `CCOC(=O)c1sc2ccc(N)cc2c1NC(=O)c1ccc(C(F)(F)F)cc1`, the Activity entry in the series with HeLa [1] is recorded as “Non-toxic”. The GI50 with HeLa [2] was determined as 6.68 µM.
In the same order, the values of `CCOC(=O)c1sc2ccc(NCc3c[nH]cn3)cc2c1NC(=O)c1ccc(OC)cc1` are “Non-toxic” and 12.9 µM.
